# Key:
# Format in all cases: functional
# Staphylococcus aureus = assay: Antibacterial activity against Staphylococcus aureus ATCC 25923
# Outline: (§1)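 Twofold serial dilution method; reference laboratory ATCC strains used as test organisms: S. aureus 25923, E. coli 25922, S. pneumoniae 49619, H. influenzae 49247.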
# Streptococcus pneumoniae = assay: Antibacterial activity against Streptococcus pneumoniae ATCC 49619; outline: as §1
# Haemophilus influenzae = assay: Antibacterial activity against Haemophilus influenzae ATCC 49247; outline: as §1
# Escherichia coli = assay: Antibacterial activity against Escherichia coli ATCC 25922; outline: as §1
Compound,MIC (Staphylococcus aureus),MIC (Streptococcus pneumoniae),MIC (Haemophilus influenzae),MIC (Escherichia coli)
CC[C@H]1OC(=O)[C@H](C)[C@@H](O[C@H]2C[C@@](C)(OC)[C@@H](O)[C@H](C)O2)[C@H](C)[C@@H](O[C@@H]2O[C@H](C)C[C@H](N(C)C)[C@H]2O)[C@](C)(O)C[C@@H](C)C(=O)[C@H](C)[C@@H](O)[C@]1(C)O [ERYTHROMYCIN],0.25 µg/mL,64 µg/mL,64 µg/mL,0.25 µg/mL
CC[C@H]1OC(=O)[C@H](C)[C@@H](O[C@H]2C[C@@](C)(OC)[C@@H](O)[C@H](C)O2)[C@H](C)[C@@H](O[C@@H]2O[C@H](C)C[C@H](N(C)C)[C@H]2O)[C@](C)(O)C[C@@H](C)CN(C)[C@H](C)[C@@H](O)[C@]1(C)O [AZITHROMYCIN],0.5 µg/mL,4 µg/mL,8 µg/mL,0.5 µg/mL
CC(=O)OC[C@H]1O[C@@H](O[C@@H]2[C@@H](O)[C@H](C)O[C@@H](Oc3ccc(O)cc3[C@@H]3CC(=O)c4c(O)cc(O)cc4O3)[C@@H]2OC(C)=O)[C@H](O)[C@@H](OC(C)=O)[C@@H]1OC(C)=O,128 µg/mL,32 µg/mL,32 µg/mL,64 µg/mL
CC(=O)OC[C@H]1O[C@@H](O[C@@H]2[C@@H](O)[C@H](C)O[C@@H](Oc3ccc(O)cc3[C@@H]3CC(=O)c4c(O)cc(O)cc4O3)[C@@H]2OC(C)=O)[C@H](OC(C)=O)[C@@H](O)[C@@H]1O,128 µg/mL,32 µg/mL,32 µg/mL,64 µg/mL

# Further lines, results first:
MIC (Staphylococcus aureus),MIC (Streptococcus pneumoniae),MIC (Haemophilus influenzae),MIC (Escherichia coli),Compound
128 µg/mL,32 µg/mL,32 µg/mL,64 µg/mL,CC(=O)OC[C@H]1O[C@@H](O[C@@H]2[C@@H](O)[C@H](C)O[C@@H](Oc3ccc(O)cc3[C@@H]3CC(=O)c4c(O)cc(O)cc4O3)[C@@H]2OC(C)=O)[C@H](O)[C@@H](O)[C@@H]1O
128 µg/mL,32 µg/mL,32 µg/mL,64 µg/mL,CC(=O)O[C@H]1[C@H](Oc2ccc(O)cc2[C@@H]2CC(=O)c3c(O)cc(O)cc3O2)O[C@@H](C)[C@H](O)[C@H]1O[C@@H]1O[C@H](CO)[C@@H](O)[C@H](O)[C@H]1O
128 µg/mL,32 µg/mL,32 µg/mL,64 µg/mL,CC(=O)OC[C@H]1O[C@@H](O[C@@H]2[C@@H](O)[C@H](C)O[C@@H](Oc3ccc(O)cc3[C@@H]3CC(=O)c4c(O)cc(O)cc4O3)[C@@H]2OC(C)=O)[C@H](O)[C@@H](O)[C@@H]1OC(C)=O
128 µg/mL,32 µg/mL,32 µg/mL,64 µg/mL,C[C@@H]1O[C@@H](Oc2ccc(O)cc2[C@@H]2CC(=O)c3c(O)cc(O)cc3O2)[C@H](O)[C@H](O[C@@H]2O[C@H](CO)[C@@H](O)[C@H](O)[C@H]2O)[C@H]1O
128 µg/mL,32 µg/mL,32 µg/mL,64 µg/mL,CC(=O)OC[C@H]1O[C@@H](O[C@@H]2[C@@H](O)[C@H](C)O[C@@H](Oc3ccc(O)cc3[C@@H]3CC(=O)c4c(O)cc(O)cc4O3)[C@@H]2OC(C)=O)[C@H](O)[C@@H](OC(C)=O)[C@@H]1O
